The molecules below were run against 11-beta-hydroxysteroid dehydrogenase 1 (Rattus norvegicus, UniProt P16232) (assay: Inhibition of 11beta-HSD1 in rat liver assessed as cortisone level).
Chain of 11-beta-hydroxysteroid dehydrogenase 1 (P16232 whole entry): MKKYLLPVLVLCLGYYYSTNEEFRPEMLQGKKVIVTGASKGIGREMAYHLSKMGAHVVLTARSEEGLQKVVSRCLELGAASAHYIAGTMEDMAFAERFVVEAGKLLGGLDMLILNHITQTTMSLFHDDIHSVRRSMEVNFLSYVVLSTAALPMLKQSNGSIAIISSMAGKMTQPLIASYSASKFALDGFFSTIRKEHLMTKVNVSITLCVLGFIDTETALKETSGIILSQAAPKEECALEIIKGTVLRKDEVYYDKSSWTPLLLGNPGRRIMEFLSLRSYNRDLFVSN
Assay type: tissue-based
`CC1(C)[C@@H](O)CC[C@]2(C)[C@H]3C(=O)C=C4[C@@H]5C[C@@](C)(C(=O)O)CC[C@]5(C)CC[C@@]4(C)[C@]3(C)CC[C@@H]12` (stereo in doubt; 1) [ENOXOLONE] gave an IC50 of 90 nM.

These molecules were tested against 11-beta-hydroxysteroid dehydrogenase 1 (Homo sapiens) (UniProt P28845) (assay: Inhibition of human recombinant 11beta-HSD1 expressed in HEK293 cells assessed as conversion of [1,2-3H]cortisone to cortisol at 1 uM after 10 mins by scintillation counting).
Chain of 11-beta-hydroxysteroid dehydrogenase 1 (Homo sapiens) (P28845 whole entry, looked up): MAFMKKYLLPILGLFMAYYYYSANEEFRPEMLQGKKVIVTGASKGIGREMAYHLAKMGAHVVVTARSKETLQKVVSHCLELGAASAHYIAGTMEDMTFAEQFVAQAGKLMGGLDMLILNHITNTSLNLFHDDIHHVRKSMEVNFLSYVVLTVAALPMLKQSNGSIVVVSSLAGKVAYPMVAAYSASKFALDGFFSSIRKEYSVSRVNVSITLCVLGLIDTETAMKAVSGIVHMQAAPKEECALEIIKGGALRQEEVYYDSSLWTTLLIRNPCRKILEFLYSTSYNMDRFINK
Assay type: cell-based
How it was run: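 Lysates of HEK-293 cells (no endogenous 11β-HSD) expressing recombinant human 11β-HSD1. Reduction of [1,2-3H]cortisone to cortisol was run for 10 min at 37 °C with 200 nM cortisone (final) and NADPH as cofactor; solvent ≤0.1%. Reactions were stopped with methanol containing 2 mM unlabeled cortisone and cortisol. Steroids were separated by TLC and counted by scintillation. Three independent experiments.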
`C#CCNC(=O)[C@@]1(C)CC[C@]2(C)CC[C@]3(C)C(=CC(=O)[C@@H]4[C@@]5(C)CC[C@H](O)C(C)(C)[C@@H]5CC[C@]43C)[C@@H]2C1` was tested, and the inhibition was 10.1%.
In the case of `CC1(C)[C@@H](O)CC[C@]2(C)[C@H]3C(=O)C=C4[C@@H]5C[C@@](C)(C(=O)N6CCC(C(=O)O)CC6)CC[C@]5(C)CC[C@@]4(C)[C@]3(C)CC[C@@H]12`, the inhibition is reported as 19.5%.
`CN(C)CCNC(=O)[C@@]1(C)CC[C@]2(C)CC[C@]3(C)C(=CC(=O)[C@@H]4[C@@]5(C)CC[C@H](O)C(C)(C)[C@@H]5CC[C@]43C)[C@@H]2C1` showed an inhibition of 36%.
Work on `CC1(C)[C@@H](O[C@H]2O[C@H](C(=O)O)[C@@H](O)[C@H](O)[C@H]2O[C@@H]2O[C@H](C(=O)O)[C@@H](O)[C@H](O)[C@H]2O)CC[C@]2(C)[C@H]3C(=O)C=C4[C@@H]5C[C@@](C)(C(=O)O)CC[C@]5(C)CC[C@@]4(C)[C@]3(C)CC[C@@H]12` yielded an inhibition of 63.2%.
`CC1(C)[C@@H](OP(=O)(O)O)CC[C@]2(C)[C@H]3C(=O)C=C4[C@@H]5C[C@@](C)(C(=O)O)CC[C@]5(C)CC[C@@]4(C)[C@]3(C)CC[C@@H]12` showed an inhibition of 86%.
`C=CCNC(=O)[C@@]1(C)CC[C@]2(C)CC[C@]3(C)C(=CC(=O)[C@@H]4[C@@]5(C)CC[C@H](O)C(C)(C)[C@@H]5CC[C@]43C)[C@@H]2C1` showed an inhibition of 6.2%.
With `CC1(C)[C@H](O)CC[C@]2(C)[C@H]3C(=O)C=C4[C@@H]5C[C@@](C)(C(=O)O)CC[C@]5(C)CC[C@@]4(C)[C@]3(C)CC[C@@H]12` the inhibition was 97.4%.
In the case of `CC1(C)[C@@H](OC(=O)CCC(=O)O)CC[C@]2(C)[C@H]3C(=O)C=C4[C@@H]5C[C@@](C)(C(=O)O)CC[C@]5(C)CC[C@@]4(C)[C@]3(C)CC[C@@H]12`, the inhibition is reported as 87.7%.
`CC(=O)O[C@H]1CC[C@]2(C)[C@H]3C(=O)C=C4[C@@H]5C[C@@](C)(C(=O)O)CC[C@]5(C)CC[C@@]4(C)[C@]3(C)CC[C@H]2C1(C)C` showed an inhibition of 47.1%.
Work on `CC1(C)[C@@H](O)CC[C@]2(C)[C@H]3C(=O)C=C4[C@@H]5C[C@@](C)(C(=O)NCC(=O)O)CC[C@]5(C)CC[C@@]4(C)[C@]3(C)CC[C@@H]12` yielded an inhibition of 2.7%.
`CC1(C)[C@@H](O)CC[C@]2(C)[C@H]3C(=O)C=C4[C@@H]5C[C@@](C)(C(=O)O)CC[C@]5(C)CC[C@@]4(C)[C@]3(C)CC[C@@H]12` (stereo in doubt; 23) showed an inhibition of 49.7%.
`CC(=O)O[C@H]1CC[C@]2(C)[C@H]3C(=O)C=C4[C@@H]5C[C@@](C)(C=NO)CC[C@]5(C)CC[C@@]4(C)[C@]3(C)CC[C@H]2C1(C)C` was tested, and the inhibition was 43.3%.
`CC1(C)[C@@H](O)CC[C@]2(C)[C@H]3C(=O)C=C4[C@@H]5C[C@@](C)(C(=O)NCCO)CC[C@]5(C)CC[C@@]4(C)[C@]3(C)CC[C@@H]12` showed an inhibition of 2.9%.
`CC1(C)[C@@H](O)CC[C@]2(C)[C@H]3C(=O)C=C4[C@@H]5C[C@@](C)(C(=O)O)CC[C@]5(C)CC[C@@]4(C)[C@]3(C)CC[C@@H]12` (stereo in doubt; 1) was tested, and the inhibition was 91.2%.
Molecule `CCNC(=O)N(CCCN(C)C)C(=O)[C@@]1(C)CC[C@]2(C)CC[C@]3(C)C(=CC(=O)[C@@H]4[C@@]5(C)CC[C@H](O)C(C)(C)[C@@H]5CC[C@]43C)[C@@H]2C1` has an inhibition of 32.5%.
`CC(=O)O[C@H]1CC[C@]2(C)[C@H]3C(=O)C=C4[C@@H]5C[C@@](C)(C(=O)NN)CC[C@]5(C)CC[C@@]4(C)[C@]3(C)CC[C@H]2C1(C)C` gave an inhibition of 90.9%.
`CC1(C)C(=O)CC[C@]2(C)[C@H]3C(=O)C=C4[C@@H]5C[C@@](C)(C(=O)O)CC[C@]5(C)CC[C@@]4(C)[C@]3(C)CC[C@@H]12` showed an inhibition of 63.8%.
`CON=C1CC[C@]2(C)[C@H]3C(=O)C=C4[C@@H]5C[C@@](C)(C(=O)O)CC[C@]5(C)CC[C@@]4(C)[C@]3(C)CC[C@H]2C1(C)C` gave an inhibition of 63.2%.

From ChEMBL document CHEMBL1157667, “Synthesis of glycyrrhetinic acid derivatives for the treatment of metabolic diseases” (Bioorg Med Chem, 2010)
